From article PMC9476207 (ACS Omega, 2022)

Tests used:
Assay in all cases: NCI-60 single-dose antiproliferative screen
Format in all cases: cell-based
K-562 = settings: Homo sapiens, K562, 48 h, read-out: growth percent
Method in brief: (§1)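 NCI-60 protocol. Lines were grown in RPMI 1640 with 5% FBS and 2 mM L-glutamine, plated and incubated 24 h at 37 °C; time-zero plates were TCA-fixed. The test compound was dissolved in DMSO, diluted in medium with 50 μg/mL gentamicin and given once at a final 10^-5 M (DMSO control) for 48 h. Cells were fixed with cold TCA (1 h, 4 °C) and stained with 0.4% SRB in 1% acetic acid for 10 min. Dye was dissolved in 10 mM Trizma base and read at 515 nm. Growth percent was calculated from time-zero, test and control ODs.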

EKVX = settings: Homo sapiens, 48 h, read-out: growth percent
Method in brief: as §1

HOP-92 = settings: Homo sapiens, HOP-92, 48 h, read-out: growth percent
Method in brief: as §1

HCT-15 = settings: Homo sapiens, HCT-15, 48 h, read-out: growth percent
Method in brief: as §1

SNB-75 = settings: Homo sapiens, SNB-75, 48 h, read-out: growth percent
Method in brief: (§2)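 Cells grown in RPMI 1640 with 5% FBS and 2 mM L-glutamine, plated and held 24 h at 37 °C; time-zero plates TCA-fixed. DMSO stocks were diluted in gentamicin-containing medium to a final 10^-5 M, with a DMSO-only control. Exposure 48 h, 5% CO2. Adherent cells TCA-fixed 1 h at 4 °C, stained with 0.4% SRB, solubilised in 10 mM Trizma base, read at 515 nm. Growth percent derived from ODtzero, ODtest and ODctrl.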

U251 = settings: Homo sapiens, U-251, 48 h, read-out: growth percent
Method in brief: as §2

LOX IMVI = settings: Homo sapiens, 48 h, read-out: growth percent
Method in brief: as §1

MALME-3M = settings: Homo sapiens, 48 h, read-out: growth percent
Method in brief: as §1

M14 = settings: Homo sapiens, M14, 48 h, read-out: growth percent
Method in brief: as §1

SK-MEL-28 = settings: Homo sapiens, SK-MEL-28, 48 h, read-out: growth percent
Method in brief: as §2

SK-MEL-5 = settings: Homo sapiens, SK-MEL-5, 48 h, read-out: growth percent
Method in brief: as §2

OVCAR-3 = settings: Homo sapiens, OVCAR-3, 48 h, read-out: growth percent
Method in brief: as §1

OVCAR-4 = settings: Homo sapiens, OVCAR-4, 48 h, read-out: growth percent
Method in brief: as §1

OVCAR-5 = settings: Homo sapiens, OVCAR-5, 48 h, read-out: growth percent
Method in brief: as §1

OVCAR-8 = settings: Homo sapiens, OVCAR-8, 48 h, read-out: growth percent
Method in brief: as §1

NCI/ADR-RES = settings: Homo sapiens, 48 h, read-out: growth percent
Method in brief: as §1

786-0 = settings: Homo sapiens, 786-0, 48 h, read-out: growth percent
Method in brief: as §1

ACHN = settings: Homo sapiens, 48 h, read-out: growth percent
Method in brief: as §1

MDA-MB-231 ATCC = settings: Homo sapiens, MDA-MB-231, 48 h, read-out: growth percent
Method in brief: as §1

BT-549 = settings: Homo sapiens, BT-549, 48 h, read-out: growth percent
Method in brief: as §1

SMILES | activity at 10 µM (K-562) | activity at 10 µM (EKVX) | activity at 10 µM (HOP-92) | activity at 10 µM (HCT-15) | activity at 10 µM (SNB-75) | activity at 10 µM (U251) | activity at 10 µM (LOX IMVI) | activity at 10 µM (MALME-3M) | activity at 10 µM (M14) | activity at 10 µM (SK-MEL-28) | activity at 10 µM (SK-MEL-5) | activity at 10 µM (OVCAR-3) | activity at 10 µM (OVCAR-4) | activity at 10 µM (OVCAR-5) | activity at 10 µM (OVCAR-8) | activity at 10 µM (NCI/ADR-RES) | activity at 10 µM (786-0) | activity at 10 µM (ACHN) | activity at 10 µM (MDA-MB-231 ATCC) | activity at 10 µM (BT-549)
COc1cc(CNC(=O)CCCC/C=C/C(C)C)ccc1OCc1cn(-c2ccc(Cl)cc2)nn1 [14a, (E)-N-(4-((1-(4-Chlorophenyl)-1H-1,2,3-triazol-4-yl)methoxy)-3-methoxybenzyl)-8-methylnon-6-enamide] | 66.7% | 72% | 77.1% | 91.8% | 76.4% | 86.9% | 85.6% | 97.8% | 90.6% | 106% | 77.6% | 105% | 82.6% | 100% | 79% | 78.1% | 92.5% | 59.7% | 79.5% | 86.8%
COc1cc(CNC(=O)CCCC/C=C/C(C)C)ccc1OCc1cn(-c2cccc(Cl)c2)nn1 [14b, (E)-N-(4-((1-(3-Chlorophenyl)-1H-1,2,3-triazol-4-yl)methoxy)-3-methoxybenzyl)-8-methylnon-6-enamide] | 84.9% | 80.8% | 62.4% | 91.3% | 75.8% | 69.1% | 89.4% | 98.7% | 94.1% | 106% | 91.2% | 84.4% | 67.2% | 99.8% | 57.2% | 76.6% | 76.8% | 73% | 64.8% | 99.3%
COc1cc(CNC(=O)CCCC/C=C/C(C)C)ccc1OCc1cn(-c2ccccc2Cl)nn1 [14c, (E)-N-(4-((1-(2-Chlorophenyl)-1H-1,2,3-triazol-4-yl)methoxy)-3-methoxybenzyl)-8-methylnon-6-enamide] | 76.8% | 82.1% | 80.1% | 94.1% | 87.3% | 85.7% | 89.9% | 107% | 92.6% | 106% | 89.8% | 101% | 87.9% | 104% | 89.6% | 92% | 93.8% | 74.1% | 80.8% | 90.8%
COc1cc(CNC(=O)CCCC/C=C/C(C)C)ccc1OCc1cn(-c2ccc(Cl)c(Cl)c2)nn1 [14d, (E)-N-(4-((1-(3,4-Dichlorophenyl)-1H-1,2,3-triazol-4-yl)methoxy)-3-methoxybenzyl)-8-methylnon-6-enamide] | 77.1% | 76.2% | 78.7% | 93.6% | 79.1% | 91.9% | 87% | 105% | 92.7% | 104% | 81.6% | 92.4% | 69.5% | 102% | 91% | 91.1% | 96.3% | – | 87.3% | 91.8%
COc1cc(CNC(=O)CCCC/C=C/C(C)C)ccc1OCc1cn(-c2ccc([N+](=O)[O-])cc2)nn1 [14e, (E)-N-(3-Methoxy-4-((1-(4-nitrophenyl)-1H-1,2,3-triazol-4-yl)methoxy)benzyl)-8methylnon-6-enamide] | 74.5% | 75.3% | 90.3% | 96.2% | 83.9% | 86.4% | 89.5% | 98.4% | 89.7% | 102% | 76.1% | 92.7% | 87.2% | 99.2% | 82.9% | 29% | 93.7% | 82% | 75.3% | 80.4%
COc1cc(CNC(=O)CCCC/C=C/C(C)C)ccc1OCc1cn(-c2ccc(C(F)(F)F)cc2)nn1 [14g, (E)-N-(3-Methoxy-4-((1-(4-(trifluoromethyl)phenyl)-1H-1,2,3-triazol-4-yl)methoxy)benzyl)-8-methylnon-6-enamide] | 76.3% | 88.2% | 13.8% | 59.7% | 49.7% | 46.7% | 60.3% | 99.7% | 97.5% | 107% | 97.1% | 107% | 98.6% | 96.6% | 41.1% | 48.2% | 2.94% | – | 75.2% | 80.4%
COc1cc(CNC(=O)CCCC/C=C/C(C)C)ccc1OCc1cn(-c2ccccc2OC)nn1 [14l, (E)-N-(3-Methoxy-4-((1-(2-methoxyphenyl)-1H-1,2,3-triazol-4-yl)methoxy)benzyl)-8-methylnon-6-enamide] | 76.1% | 89.4% | 72.1% | 106% | 103% | 90.2% | 86.1% | 106% | 96.7% | 116% | 83.9% | 103% | 100% | 113% | 82.2% | 94.6% | 102% | – | 95.8% | 93.1%
COc1cc(CNC(=O)CCCC/C=C/C(C)C)ccc1OCc1cn(-c2cc(OC)c(OC)c(OC)c2)nn1 [14m, (E)-N-(3-Methoxy-4-((1-(3,4,5-trimethoxyphenyl)-1H-1,2,3-triazol-4-yl)methoxy)benzyl)-8-methylnon-6-enamide] | 79.7% | 95.9% | 82.5% | 103% | 95.2% | 92.8% | 94.4% | 98.5% | 94.5% | 108% | 77.5% | 103% | 103% | 109% | 88.2% | 91.7% | 108% | – | 92.7% | 79.1%
CCc1ccc(-n2cc(COc3ccc(CNC(=O)CCCC/C=C/C(C)C)cc3OC)nn2)cc1 [14o, (E)-N-(4-((1-(4-Ethylphenyl)-1H-1,2,3-triazol-4-yl)methoxy)-3-methoxybenzyl)-8-methylnon-6-enamide] | 78.6% | 82.1% | 86.5% | 94.4% | 92.6% | 89.4% | 89.3% | 108% | 99.8% | 115% | 84% | 101% | 89% | 112% | 91.1% | 87.7% | 100% | – | 88% | 99.1%
